Results on 19 compounds are retold here after ChEMBL document CHEMBL4680184, “Simple amphiphilic α-hydrazido acids: Rational design, synthesis, and in vitro bioactivity profile of a novel class of potential antimicrobial compounds” (Eur J Med Chem, 2020).

One data set has as its system Enterococcus faecalis. Put plainly: Antibacterial activity against Enterococcus faecalis ATCC 29212 assessed as inhibition of visible growth after 24 hrs by broth microdilution method. The format is functional. An outline of the steps:
(§1)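 Compounds dissolved in sterile water at the highest achievable concentration, then serially diluted in Mueller-Hinton II broth per CLSI broth microdilution. Strains grown 6 h in BHI, diluted in MHII to 1 × 10^6 cfu/mL final. Aerobic incubation 37 °C, 24 h; tetracycline internal control; bacteria-only growth controls. MIC = lowest concentration with no visible growth; triplicate.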

Another data set deals with Enterococcus faecium. Put plainly: Antibacterial activity against Enterococcus faecium 135562 (35C) assessed as inhibition of visible growth after 24 hrs by broth microdilution method. Type of data set: functional. An outline of the steps: as §1
Data set [1] in a line: Retention time of the compound by RP-HPLC analysis. The format is physicochemical. An outline of the steps:
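RP-HPLC on C18 column (5 µm, 200 × 4.6 mm), 0.5 mL/min; hydrochlorides at 0.5–1 mg/mL in water:2-propanol 70:30, gradient to 10:90 over 40 min, then 20 min at 10:90. Adjusted retention time = instrumental retention time minus hold-up time.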

A further data set concerns Pseudomonas aeruginosa. As to the kind of experiment: Antibacterial activity against Pseudomonas aeruginosa ATCC 27853 assessed as inhibition of visible growth after 24 hrs by broth microdilution method. The format is functional. Put shortly:
as §1

Another data set relates to Escherichia coli. Put plainly: Antibacterial activity against Escherichia coli ATCC 25922 assessed as inhibition of visible growth after 24 hrs by broth microdilution method. The format is functional. Put shortly: as §1
Another data set relates to Staphylococcus aureus. As to the kind of experiment: Antibacterial activity against Staphylococcus aureus ATCC 29213 assessed as inhibition of visible growth after 24 hrs by broth microdilution method. The format is functional. Put shortly: as §1
The nature of data set [2]: Hemolytic activity against human erythrocytes measured after 1 hr by microplate reader based spectrophotometric analysis. The format is ADME, cell-based, Erythrocyte. An outline of the steps:
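Heparinized fresh human blood washed three times in PBS pH 7.4 (1000 g, 10 min), resuspended ~20 vol %. Equal volume with 1:2 serial dilutions of compound in PBS, 1 h at 37 °C; PBS and 0.2 vol % Triton X-100 controls. Supernatant diluted 1:60, A350 read. HC50 from three- or four-parameter Hill fit; mean of three replicates.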

The nature of data set [3]: Therapeutic index, ratio of HC50 for human erythrocytes to MIC for Escherichia coli ATCC 25922. As to conditions: read-out: TI. The format is toxicity.
Data set [4] is described as follows: Therapeutic index, ratio of HC50 for human erythrocytes to MIC for Staphylococcus aureus ATCC 29213. Type of data set: toxicity. As to conditions: read-out: TI.

Molecules are shown by their SMILES. ≈ marks a conversion by molar mass, not a printed value.

Regarding `CCCCCCCCNC(=O)CN(C(=O)CN)N(C)C(=O)OCc1ccccc1`, the minimum inhibitory concentration (MIC) came out at 128 µg/mL (≈ 315 µM) with Enterococcus faecalis; 128 µg/mL (≈ 315 µM) in the data set with Enterococcus faecium; 256 µg/mL (≈ 630 µM) in the data set with Pseudomonas aeruginosa; 128 µg/mL (≈ 315 µM) with Escherichia coli; 128 µg/mL (≈ 315 µM) in the data set with Staphylococcus aureus. In addition, in data set [1], the Retention_time is 13.8 min.

Consider `CCCCCCCCNC(=O)CN(NC(=O)c1ccccc1)C(=O)CN.Cl`, for which the minimal inhibitory concentration (MIC) in the data set on Enterococcus faecalis, in the data set with Enterococcus faecium, in the data set with Pseudomonas aeruginosa, in the data set with Escherichia coli and with Staphylococcus aureus was 128 µg/mL throughout. In [1], this compound had a Retention_time of 12.3 min. Also, the HC50 at 1 h in data set [2] turned out to be 368 µg/mL. Moreover, the selectivity ratio in data set [3] and in data set [4] was 2.9 in each case.

With `CCCCCCCCCCCCCCCCCCNC(=O)CN(NC(=O)CCCCCCCCCCCCCCCCC)C(=O)CN.Cl`, in data set [1], the Retention_time came out at 41.8 min.

`CCCCCCCCCCCCCCCCCC(=O)NN(CC(=O)NCCCCCCCCCCCC)C(=O)CN.Cl`: the MIC in the data set with Enterococcus faecalis amounted to 512 µg/mL; with Enterococcus faecium it was 256 µg/mL; in the data set on Pseudomonas aeruginosa, 512 µg/mL; in the data set on Escherichia coli, 512 µg/mL; in the data set on Staphylococcus aureus, 256 µg/mL. In addition, the Retention_time in [1] came to 35.8 min. In [2], the HC50 at 1 h worked out at 124 µg/mL. Moreover, the selectivity ratio was 0.2 in data set [3] and 0.5 in [4].

Take `CCCCCCCCNC(=O)CN(NC(=O)C(C)(C)C)C(=O)CN.Cl`: the minimum inhibitory concentration (MIC) with Enterococcus faecalis worked out at 256 µg/mL; with Enterococcus faecium, 256 µg/mL; in the data set with Pseudomonas aeruginosa, 512 µg/mL; in the data set on Escherichia coli it was 256 µg/mL; with Staphylococcus aureus, 512 µg/mL. The Retention_time in data set [1] stood at 11.7 min. Besides, in data set [2], the HC50 at 1 h was determined as 775 µg/mL. Also, the selectivity ratio in [3] was found to be 3; in data set [4], 1.5.

For `CCCCCCCCCCCCCCCCCCNC(=O)CN(NC(=O)CCCCCCC)C(=O)CN.Cl`, the minimum inhibitory concentration (MIC) with Enterococcus faecalis, with Enterococcus faecium, in the data set with Pseudomonas aeruginosa, in the data set with Escherichia coli and in the data set with Staphylococcus aureus was more than 256 µg/mL each time. Moreover, in data set [1], the Retention_time is recorded as 33.1 min. The compound further gave a concentration for 50% haemolysis (HC50) at 1 h in [2] of 267 µg/mL. The selectivity ratio in data set [3] and in data set [4] was less than 1 throughout.

Regarding `CCCCCCCCCCCCNC(=O)CN(NC(=O)CCCCCCCCCCC)C(=O)CN.Cl`, the MIC with Enterococcus faecalis is 128 µg/mL; in the data set on Enterococcus faecium it was 128 µg/mL; with Pseudomonas aeruginosa, more than 128 µg/mL; in the data set on Escherichia coli, more than 128 µg/mL; in the data set on Staphylococcus aureus, more than 128 µg/mL. Besides, the Retention_time in data set [1] came to 29.1 min. This compound also gave a 50% haemolytic concentration (HC50) at 1 h in data set [2] of 438 µg/mL. Also, the selectivity ratio in data set [3] and in data set [4] was less than 3.4 each time.

Regarding `CCCNC(=O)CN(NC(=O)OCc1ccccc1)C(=O)CN.Cl`, the MIC in the data set on Enterococcus faecalis is 1020 µg/mL; in the data set with Enterococcus faecium, 512 µg/mL; in the data set with Pseudomonas aeruginosa, 512 µg/mL; in the data set with Escherichia coli, 512 µg/mL; with Staphylococcus aureus, 512 µg/mL. In addition, the Retention_time in data set [1] is 3.4 min. This compound also returned an HC50 at 1 h in data set [2] of 775 µg/mL. The selectivity ratio in [3] and in data set [4] was 1.5 in each case.

For the compound `CCCCCCCCCCCCCCCCCC(=O)NN(CC(=O)NCCCCCCCC)C(=O)CN.Cl`, the MIC was determined as 512 µg/mL in the data set with Enterococcus faecalis; 64 µg/mL in the data set on Enterococcus faecium; 512 µg/mL in the data set with Pseudomonas aeruginosa; 512 µg/mL in the data set with Escherichia coli; 128 µg/mL in the data set with Staphylococcus aureus. Also, in data set [1], the Retention_time was 32.2 min. Further, the 50% haemolytic concentration (HC50) at 1 h in [2] came to 200 µg/mL. Besides, the values for the selectivity ratio in data set [3] and in data set [4] were 0.4 and 1.6, respectively.

For `CCCCCCCCCCCCCCCCCCNC(=O)CN(NC(C)=O)C(=O)CN.Cl`, the minimal inhibitory concentration (MIC) in the data set with Enterococcus faecalis was 32 µg/mL; in the data set on Enterococcus faecium, 32 µg/mL; with Pseudomonas aeruginosa, 512 µg/mL; with Escherichia coli, 512 µg/mL; with Staphylococcus aureus, 256 µg/mL. The compound also showed a Retention_time in data set [1] of 28 min. In data set [2], the 50% haemolytic concentration (HC50) at 1 h came out at 228 µg/mL. Moreover, the selectivity ratio was found to be 0.5 in [3] and 0.9 in data set [4].

`CCCCCCCCNC(=O)CN(C(=O)CN)N(C)C(C)=O`: the MIC with Enterococcus faecalis is 1020 µg/mL (≈ 3260 µM); with Enterococcus faecium, 1020 µg/mL (≈ 3260 µM); in the data set on Pseudomonas aeruginosa it was 2050 µg/mL (≈ 6510 µM); with Escherichia coli, 2050 µg/mL (≈ 6510 µM); in the data set on Staphylococcus aureus, 2050 µg/mL (≈ 6510 µM). Moreover, the Retention_time in data set [1] was 9.1 min.

For `CCCCCCCCNC(=O)CN(NC(C)=O)C(=O)CN.Cl`, the minimal inhibitory concentration (MIC) was 256 µg/mL with Enterococcus faecalis; 128 µg/mL in the data set with Enterococcus faecium; 256 µg/mL in the data set with Pseudomonas aeruginosa; 256 µg/mL in the data set with Escherichia coli; 128 µg/mL in the data set on Staphylococcus aureus. For the same compound, in data set [1], the Retention_time stood at 9.3 min. In [2], this compound came in with an HC50 at 1 h of 223 µg/mL. Further, the selectivity ratio in [3] was determined as 0.9; in [4], 1.7.

Consider `CCCCCCCCCCCCNC(=O)CN(NC(C)=O)C(=O)CN.Cl`, for which the MIC with Enterococcus faecalis came to 32 µg/mL; with Enterococcus faecium, 32 µg/mL; in the data set with Pseudomonas aeruginosa, 64 µg/mL; in the data set with Escherichia coli, 64 µg/mL; in the data set on Staphylococcus aureus it was 64 µg/mL. The compound also had a Retention_time in data set [1] of 17.5 min. For the same compound, in data set [2], the HC50 at 1 h was 127 µg/mL. Besides, the selectivity ratio in data set [3] and in data set [4] was 2 in each case.

`CCCCCCCCCCCCNC(=O)CN(NC(=O)OCc1ccccc1)C(=O)CN.Cl`: the MIC with Enterococcus faecalis worked out at 16 µg/mL; in the data set with Enterococcus faecium, 8 µg/mL; with Pseudomonas aeruginosa, 128 µg/mL; in the data set with Escherichia coli, 32 µg/mL; in the data set with Staphylococcus aureus, 8 µg/mL. The same compound gave a Retention_time in data set [1] of 21.2 min. Further, in data set [2], the concentration for 50% haemolysis (HC50) at 1 h was 86 µg/mL. Besides, the selectivity ratio in data set [3] came out at 2.7; in data set [4], 11.

`CCCCCCCCCCCCNC(=O)CN(C(=O)CN)N(C)C(=O)OCc1ccccc1`: the minimal inhibitory concentration (MIC) with Enterococcus faecalis came out at 8 µg/mL (≈ 17.3 µM); in the data set with Enterococcus faecium it was 8 µg/mL (≈ 17.3 µM); with Pseudomonas aeruginosa, 512 µg/mL (≈ 1110 µM); in the data set with Escherichia coli it was 64 µg/mL (≈ 138 µM); with Staphylococcus aureus it was 8 µg/mL (≈ 17.3 µM). Further, the Retention_time in data set [1] worked out at 20.7 min.

For `CCCCCCCCCCCCCCCCCCNC(=O)CN(NC(=O)CCCCCCCCCCC)C(=O)CN.Cl`, the minimal inhibitory concentration (MIC) in the data set with Enterococcus faecalis was 512 µg/mL; with Enterococcus faecium it was 512 µg/mL; in the data set on Pseudomonas aeruginosa, 512 µg/mL; in the data set on Escherichia coli, more than 512 µg/mL; with Staphylococcus aureus, 256 µg/mL. Also, the Retention_time in data set [1] is 35.9 min. Moreover, the HC50 at 1 h in data set [2] worked out at 364 µg/mL. The values for the selectivity ratio in data set [3] and in data set [4] were less than 0.7 and 1.4, respectively.

As to `CCCCCCCCCCCCNC(=O)CN(C(=O)CN)N(C)C(C)=O`, the minimum inhibitory concentration (MIC) in the data set with Enterococcus faecalis was determined as 32 µg/mL (≈ 86.4 µM); in the data set with Enterococcus faecium it was 32 µg/mL (≈ 86.4 µM); with Pseudomonas aeruginosa it was 256 µg/mL (≈ 691 µM); with Escherichia coli it was 128 µg/mL (≈ 345 µM); with Staphylococcus aureus it was 64 µg/mL (≈ 173 µM). Also, the Retention_time in data set [1] was 17.1 min.

With `CCCCCCCCNC(=O)CN(C(=O)CN)N(C)C(=O)C(C)(C)C`, the minimum inhibitory concentration (MIC) in the data set on Enterococcus faecalis was 512 µg/mL (≈ 1440 µM); in the data set on Enterococcus faecium it was 512 µg/mL (≈ 1440 µM); in the data set on Pseudomonas aeruginosa, 512 µg/mL (≈ 1440 µM); with Escherichia coli, 256 µg/mL (≈ 718 µM); in the data set with Staphylococcus aureus, 512 µg/mL (≈ 1440 µM). In data set [1], this compound came in with a Retention_time of 11.7 min.

In the case of `CCCCCCCCCCCCNC(=O)CN(C(=O)CN)N(C)C(=O)C(C)(C)C`, the minimum inhibitory concentration (MIC) with Enterococcus faecalis came out at 16 µg/mL (≈ 38.8 µM); with Enterococcus faecium it was 16 µg/mL (≈ 38.8 µM); in the data set with Pseudomonas aeruginosa it was 512 µg/mL (≈ 1240 µM); in the data set on Escherichia coli, 64 µg/mL (≈ 155 µM); in the data set on Staphylococcus aureus, 16 µg/mL (≈ 38.8 µM). In [1], the Retention_time stood at 18.9 min.
